Results pooled from the literature.
RET V804M: Proto-oncogene tyrosine-protein kinase receptor Ret (RET, Homo sapiens, UniProt P07949, V804M)
RET V804L: Proto-oncogene tyrosine-protein kinase receptor Ret (RET, Homo sapiens, UniProt P07949, V804L)
RET: Proto-oncogene tyrosine-protein kinase receptor Ret (RET, Homo sapiens, UniProt P07949)

Cc1cnn2ncc(-c3ccnc(N(C)C)n3)c2c1
remaining binding (RET V804M; binding; 1 µM): 100%

CC(C)(O)c1cncc(-c2nc3ccc(F)cc3n2C2CC2)c1
remaining binding (RET V804M; cell-free assay; competition with immobilised ligand; 1 µM): 100%

COc1ccc(CN2C3CC2CN(c2ccc(-c4cc(OCC(C)(C)O)cn5ncc(C#N)c45)cn2)C3)cn1
ΔTm (RET V804M; thermal stability; DSF; 10 µM): 6.4 °C

CNC(=O)Nc1ccc2c(c1)[C@@]1(CC2)OC(=O)N(CC(=O)N(Cc2ccc(F)cc2)[C@@H](C)C(F)(F)F)C1=O
remaining binding (RET V804L; cell-free assay; competition with immobilised ligand; 1 µM): 94%

COc1ccc(OC)c(NC(=O)Nc2cc(OC)c3nc(NC(=O)c4ccccc4)sc3c2)c1
remaining activity (RET; enzyme activity; inhibitor; radiometric; 0.1 µM): 114%

CN(C)c1ncc(F)c(-c2cnn3ncccc23)n1
remaining binding (RET V804L; binding; 1 µM): 91%

CO[C@]1(C(=O)N[C@@H](C)c2ccc(-n3cc(F)cn3)nc2)CC[C@H](c2nc(C)cc(Nc3cc(C)[nH]n3)n2)CC1
ΔTm (Proto-oncogene tyrosine-protein kinase receptor Ret (RET, Homo sapiens, UniProt P07949, L772A); thermal stability; DSF; 10 µM): 11.7 °C

CCOCCn1cc(C(=O)Nc2ccc(-n3nc(-c4cccnc4)cc3C(F)(F)F)cn2)ccc1=O
remaining binding (RET V804L; cell-free assay; competition with immobilised ligand; 1 µM): 97%

C[C@@H]1CCN(c2nccc(-c3cnn4ncccc34)n2)C1
remaining binding (RET V804M; binding; 1 µM): 88%

CC(=O)c1cccc(NC(=O)Cc2csc(NC(=O)Nc3cccc(Cl)c3)n2)c1
remaining activity (RET; enzyme activity; inhibitor; radiometric; 0.1 µM): 116%

C[C@H](c1ccnc(Nc2nc3ccc(-c4cc(N(C)C)ncn4)cc3[nH]2)c1)N1CCN(C(=O)CC(F)(F)F)CC1
remaining binding (RET V804L; cell-free assay; competition with immobilised ligand; 0.1 µM): 83%

Nc1nc(SCC(=O)Nc2ccc3c(c2)OCO3)[nH]c(=O)c1NC(=O)c1ccc(F)c(F)c1
remaining activity (RET; enzyme activity; inhibitor; radiometric; 0.1 µM): 109%

Nc1ncnc2occ(-c3ccc(NC(=O)Nc4cc(C(F)(F)F)ccc4F)cc3)c12
remaining signal (RET; cell-free assay; 20 µM): 0%

COc1cc(NC(=O)Nc2cc(C)c3nc(NC(=O)c4ccccc4)sc3c2)cc(OC)c1
remaining activity (RET; enzyme activity; inhibitor; radiometric; 0.1 µM): 123%

CCCOc1ccc(OC)c(F)c1C(=O)c1ccc(C(=O)N[C@@H]2CNC[C@H]2NC(=O)c2ccc3[nH]ncc3c2)cc1
remaining activity (RET V804L; enzyme activity; inhibitor; 10 µM): 8%

Cc1cccc(-n2ncc3c(O)c(C(=O)Nc4ccc(C)cc4F)c(=O)[nH]c32)c1
remaining activity (RET; enzyme activity; inhibitor; radiometric; 10 µM): 79%

O=c1nc(-c2ccccn2)sc2ccccc12
remaining binding (RET V804M; binding; competition with immobilised ligand; 1 µM): 100%

Cc1cccc(NC(=O)CNC(=O)c2ccccc2NS(=O)(=O)c2ccc3[nH]c(=O)[nH]c3c2)c1C
remaining activity (RET; enzyme activity; inhibitor; radiometric; 10 µM): 85.9%

CCCCN(CCCC)C(=O)CN1C[C@H](c2cc(OC)c3c(c2)OCO3)[C@@H](C(=O)O)[C@@H]1CC(C)(C)CCC
remaining binding (RET; cell-free assay; competition with immobilised ligand; 1 µM): 100%

CC(=O)Nc1cccc2c1CCN(C(=O)CCNC(=O)c1ccsc1)C2
remaining activity (RET; enzyme activity; inhibitor; radiometric; 10 µM): 90.8%

COc1ccc2c(c1)O[C@H](c1ccc(OC)c(OC)c1)C[C@@H]2NC(=O)C1(c2ccc3c(c2)OC(F)(F)O3)CC1
remaining binding (RET V804M; cell-free assay; competition with immobilised ligand; 1 µM): 100%
